{"source": "ChEMBL document CHEMBL1933043", "key": {"[1]": {"test_system": "Influenza A virus", "test": "Antiviral activity against influenza A virus (A/swine/OH/511445/2007(H1N1)) Oh7 infected in MDCK cells assessed as inhibition of viral replication after 4 days by quantitative RT-PCR", "format": "functional", "conditions": "(A/swine/OH/511445/2007(H1N1)) Oh7, MDCK, 96 h, read-out: ED50 (the source's name)"}, "[2]": {"test": "Cytotoxicity against MDCK cells after 4 days", "format": "cell-based, Canis lupus familiaris", "conditions": "dog, read-out: TD50", "procedure,_shortened": "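MDCK cells exposed to compounds at 0.1–150 μM with trypsin (10 μg/mL) for up to 4 days. Cells were inspected microscopically. TD50 was taken as the dose causing 50% cell death.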"}, "[3]": {"test": "Therapeutic index, ratio of TD50 for MDCK cells to ED50 for influenza A virus (A/swine/OH/511445/2007(H1N1)) Oh7", "format": "cell-based", "conditions": "dog, read-out: Ratio TD50/ED50", "procedure,_shortened": "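MDCK cells infected with swine influenza A/swine/OH/511445/2007 (H1N1, Oh7) and incubated with compound at 0.1–150 μM plus trypsin (10 μg/mL) for up to 4 days. Cytopathic effect was scored, and replication was confirmed by immunofluorescence and Western blot against viral nucleoprotein or whole virus. ED50 is the dose giving 50% virus reduction, and TD50 the dose giving 50% cell death. TI is TD50/ED50.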"}}}
{"molecule": "O=C(Oc1c(-c2ccc(O)c(O)c2)oc2cc(O)cc(O)c2c1=O)c1cc(O)c(O)c(O)c1", "values": [{"measurement": "EC50", "setting": "[1]", "result": 9.1, "unit": "µM"}, {"measurement": "CC50 at 96 h", "setting": "[2]", "result": 90.2, "unit": "µM"}, {"measurement": "selectivity ratio", "setting": "[3]", "result": 9.9}]}
{"molecule": "O=C(Oc1c(-c2ccc(O)c(O)c2)oc2cc(O)cc(O)c2c1=O)c1cc(O)ccc1O", "values": [{"measurement": "EC50", "setting": "[1]", "result": 19.4, "unit": "µM"}, {"measurement": "CC50 at 96 h", "setting": "[2]", "result": 45.2, "unit": "µM"}, {"measurement": "selectivity ratio", "setting": "[3]", "result": 2.3}]}
{"molecule": "Nc1cc(C(=O)Oc2c(-c3ccc(O)c(O)c3)oc3cc(O)cc(O)c3c2=O)ccc1O", "values": [{"measurement": "EC50", "setting": "[1]", "result": 22.6, "unit": "µM"}, {"measurement": "CC50 at 96 h", "setting": "[2]", "result": 60.1, "unit": "µM"}, {"measurement": "selectivity ratio", "setting": "[3]", "result": 2.7}]}
{"molecule": "Nc1ccc(C(=O)Oc2c(-c3ccc(O)c(O)c3)oc3cc(O)cc(O)c3c2=O)cc1O", "values": [{"measurement": "EC50", "setting": "[1]", "result": 24.1, "unit": "µM"}, {"measurement": "CC50 at 96 h", "setting": "[2]", "result": 54.8, "unit": "µM"}, {"measurement": "selectivity ratio", "setting": "[3]", "result": 2.3}]}
{"molecule": "O=C(Oc1cc(-c2oc3cc(O)cc(O)c3c(=O)c2O)ccc1O)c1cc(O)c(O)c(O)c1", "values": [{"measurement": "EC50", "setting": "[1]", "result": "> 50", "unit": "µM"}]}
{"molecule": "NCCCOc1cc(-c2oc3cc(O)cc(O)c3c(=O)c2O)ccc1O", "values": [{"measurement": "EC50", "setting": "[1]", "result": "> 50", "unit": "µM"}]}
{"molecule": "CCCOc1cc(O)cc2oc(-c3ccc(O)c(O)c3)c(O)c(=O)c12", "values": [{"measurement": "EC50", "setting": "[1]", "result": "> 50", "unit": "µM"}]}
{"molecule": "O=c1c(OCc2ccccc2)c(-c2ccc(OCc3ccccc3)c(OCc3ccccc3)c2)oc2cc(OCc3ccccc3)cc(O)c12", "values": [{"measurement": "EC50", "setting": "[1]", "result": "> 50", "unit": "µM"}]}
{"molecule": "O=C(O[C@@H]1Cc2c(O)cc(O)cc2O[C@@H]1c1cc(O)c(O)c(O)c1)c1cc(O)c(O)c(O)c1", "note": "[EPIGALOCATECHIN GALLATE]", "values": [{"measurement": "EC50", "setting": "[1]", "result": 8.3, "unit": "µM"}, {"measurement": "CC50 at 96 h", "setting": "[2]", "result": 45.5, "unit": "µM"}, {"measurement": "selectivity ratio", "setting": "[3]", "result": 5.5}]}
{"molecule": "O=c1c(O[C@@H]2O[C@H](CO)[C@@H](O)[C@H](O)[C@H]2O)c(-c2ccc(O)c(O)c2)oc2cc(O)cc(O)c12", "note": "[ISOQUERCETIN]", "values": [{"measurement": "EC50", "setting": "[1]", "result": 1.2, "unit": "µM"}, {"measurement": "CC50 at 96 h", "setting": "[2]", "result": 45.1, "unit": "µM"}, {"measurement": "selectivity ratio", "setting": "[3]", "result": 37.6}]}
{"molecule": "O=c1c(O)c(-c2ccc(O)c(O)c2)oc2cc(O)cc(O)c12", "note": "[QUERCETIN]", "values": [{"measurement": "EC50", "setting": "[1]", "result": 48.2, "unit": "µM"}, {"measurement": "CC50 at 96 h", "setting": "[2]", "result": 83.4, "unit": "µM"}, {"measurement": "selectivity ratio", "setting": "[3]", "result": 1.7}]}
